Consider ten molecules from ChEMBL document CHEMBL1157547, “Structural basis for selective inhibition of purine nucleoside phosphorylase from Schistosoma mansoni: kinetic and structural studies” (Bioorg Med Chem, 2010).

Each structure is given as a SMILES string.

Target in one assay: not listed separately
Description: Inhibition of Schistosoma mansoni purine nucleoside phosphorylase. Put shortly: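 Coupled spectrophotometric assay with 5 nM SmPNP (as monomer) in 50 mM potassium phosphate, pH 7.4, with 10 uM inosine and xanthine oxidase 40 milliunits/mL. Uric acid formation read at 293 nm, 25°C, in triplicate. IC50 obtained from rates at six or more inhibitor concentrations. Values are means of at least three independent experiments.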
As usually defined, the IC50 is the midpoint of a concentration-inhibition curve. `Nc1nc2c(ccn2[C@H]2O[C@@H](CO)[C@H](O)[C@@H]2O)c(=S)[nH]1` came in with an IC50 of 95 µM.
For the molecule `Nc1nc2c(Cc3ccncc3)c[nH]c2c(=O)[nH]1`, half-maximal inhibition (IC50) was put at 3 µM.
Same read-out and setting: the figure for `O=c1nc[nH]c2c([C@H]3O[C@@H](CO)[C@H](O)[C@@H]3O)[nH]nc12` is 47 µM; for `Nc1ncnc2c1ccn2[C@H]1O[C@@H](CO)[C@H](O)[C@@H]1O` it is 200 µM; for `Nc1nc2c(Cc3ccc(OCc4ccccc4)cc3)c[nH]c2c(=O)[nH]1` it is 0.5 µM.
On the same count and under the same terms, the figure for `CC(C)c1ccc(Cc2c[nH]c3c(=O)[nH]c(N)nc23)cc1` is 0.15 µM; for `Nc1nc2c(Cc3cccnc3)c[nH]c2c(=O)[nH]1` [PELDESINE] it is 0.8 µM.
`Nc1nc2c(Cc3cccc(Cl)c3)c[nH]c2c(=O)[nH]1` had an IC50 of 0.5 µM.
Same read-out and setting: as for `Nc1nc2c(Cc3ccccn3)c[nH]c2c(=O)[nH]1`, the figure is 7 µM.
The molecule `Nc1nc2c(Cc3ccccc3)c[nH]c2c(=O)[nH]1` yielded an IC50 of 1.4 µM.

Another assay deals with T1, Purine nucleoside phosphorylase (Homo sapiens, UniProt P00491).
T1 sequence (P00491 whole entry): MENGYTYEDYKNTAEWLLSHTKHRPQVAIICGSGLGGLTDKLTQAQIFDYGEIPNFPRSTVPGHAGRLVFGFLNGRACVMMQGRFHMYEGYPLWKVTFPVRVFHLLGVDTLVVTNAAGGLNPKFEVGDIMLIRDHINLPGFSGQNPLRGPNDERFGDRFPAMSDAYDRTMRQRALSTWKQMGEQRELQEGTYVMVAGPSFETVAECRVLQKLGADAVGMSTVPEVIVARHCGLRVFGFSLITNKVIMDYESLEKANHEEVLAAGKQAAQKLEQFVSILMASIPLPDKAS
Description: Inhibition of human purine nucleoside phosphorylase.
In turn, `Nc1nc2c(ccn2[C@H]2O[C@@H](CO)[C@H](O)[C@@H]2O)c(=S)[nH]1` returned a half-inhibitory concentration (IC50) of 315 µM.
`Nc1nc2c(Cc3ccncc3)c[nH]c2c(=O)[nH]1`: the IC50 worked out at 0.1 µM. Compared with the last molecule, the IC50 is about 3200-fold lower.
Same read-out and setting: as for `O=c1nc[nH]c2c([C@H]3O[C@@H](CO)[C@H](O)[C@@H]3O)[nH]nc12`, the figure is 300 µM; as for `Nc1ncnc2c1ccn2[C@H]1O[C@@H](CO)[C@H](O)[C@@H]1O`, 300 µM.
Still for that read-out and setting: as for `Nc1nc2c(Cc3ccc(OCc4ccccc4)cc3)c[nH]c2c(=O)[nH]1`, the figure is 0.3 µM; as for `CC(C)c1ccc(Cc2c[nH]c3c(=O)[nH]c(N)nc23)cc1`, 0.27 µM.
On the same count and under the same terms, the figure for `Nc1nc2c(Cc3cccnc3)c[nH]c2c(=O)[nH]1` [PELDESINE] is 0.2 µM; for `Nc1nc2c(Cc3cccc(Cl)c3)c[nH]c2c(=O)[nH]1` it is 0.05 µM.
For `Nc1nc2c(Cc3ccccn3)c[nH]c2c(=O)[nH]1`, half-maximal inhibition (IC50) required 0.023 µM.

Test system in a further assay: not listed separately
The assay can be described thus: Selectivity ratio of IC50 for human purine nucleoside phosphorylase to IC50 for Schistosoma mansoni purine nucleoside phosphorylase.
In the case of `Nc1nc2c(ccn2[C@H]2O[C@@H](CO)[C@H](O)[C@@H]2O)c(=S)[nH]1`, the Ratio IC50 turned out to be 3.3.
Same read-out and setting: as for `Nc1nc2c(Cc3ccncc3)c[nH]c2c(=O)[nH]1`, the figure is 0.033; as for `O=c1nc[nH]c2c([C@H]3O[C@@H](CO)[C@H](O)[C@@H]3O)[nH]nc12`, 6.4; as for `Nc1ncnc2c1ccn2[C@H]1O[C@@H](CO)[C@H](O)[C@@H]1O`, 1.5.
The same measure, in the same setting: as for `Nc1nc2c(Cc3ccc(OCc4ccccc4)cc3)c[nH]c2c(=O)[nH]1`, the figure is 0.6.
Still for that read-out and setting: as for `CC(C)c1ccc(Cc2c[nH]c3c(=O)[nH]c(N)nc23)cc1`, the figure is 1.8; as for `Nc1nc2c(Cc3cccnc3)c[nH]c2c(=O)[nH]1` [PELDESINE], 0.25; as for `Nc1nc2c(Cc3cccc(Cl)c3)c[nH]c2c(=O)[nH]1`, 0.1.
On to `Nc1nc2c(Cc3ccccn3)c[nH]c2c(=O)[nH]1`, for which the Ratio IC50 is 0.003.
